Laboratory results taken from ChEMBL document CHEMBL3232902, “PMPA and PMEA prodrugs for the treatment of HIV infections and human papillomavirus (HPV) associated neoplasia and cancer” (Eur J Med Chem, 2014).

Tests used:
[1] = Cytotoxicity against HEL cells assessed as change in cellular morphology by microscopic analysis; assay type: cell-based; conditions: human, read-out: MIC
In short: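 Uninfected HEL monolayers were exposed to compound. Minimal cytotoxic concentration is the concentration causing microscopically visible alteration of cell morphology.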

[2] = tested on: L1210; test: Cytostatic activity against mouse L1210 cells after 48 hrs by coulter counting analysis; assay type: functional, cell-based
In short: (§1)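 (5-7.5)×10^4 cells/well were incubated with compound at 37°C, for 48 h (L1210) or 72 h (CEM, HeLa), then counted by Coulter counter. IC50 is the concentration inhibiting proliferation by 50%.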

[3] = tested on: Human alphaherpesvirus 1; test: Antiviral activity against Herpes simplex virus KOS infected in HEL cells assessed as inhibition of virus-induced cytopathicity; assay type: functional, organism-based; conditions: Human alphaherpesvirus 1, KOS, HEL
In short: (§2)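 Confluent HEL cell cultures were inoculated with 100 CCID50 of virus in the presence of varying compound concentrations. Cytopathicity or plaque formation was scored once untreated infected controls reached completion. EC50 is the concentration inhibiting virus-induced cytopathicity by 50%.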

[4] = Cytotoxicity against human CEM cells; assay type: cell-based, CCRF-CEM; conditions: CEM (CCRF-CEM) cells
[5] = tested on: Human alphaherpesvirus 2; test: Antiviral activity against Herpes simplex virus G infected in HEL cells assessed as inhibition of virus-induced cytopathicity; assay type: functional, organism-based, strain G; conditions: Human alphaherpesvirus 2, strain G, HEL; in short: as §2
[6] = tested on: CCRF-CEM; test: Cytostatic activity against human CEM cells after 72 hrs by coulter counting analysis; assay type: functional, cell-based; conditions: Homo sapiens, CCRF-CEM, 72 h; in short: as §1
[7] = tested on: Human immunodeficiency virus 2; test: Antiviral activity against Human immunodeficiency virus type 2 ROD infected in human CEM cells assessed as inhibition of virus-induced giant cell formation after 4 to 5 days by microscopic analysis; assay type: functional, organism-based, ISOLATE ROD, CCRF-CEM; conditions: Human immunodeficiency virus 2, ISOLATE ROD, CCRF-CEM
In short: (§3)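 CEM cells (~3×10^5/mL) were infected with 100 CCID50/mL HIV-1 IIIB or HIV-2 ROD with compound dilutions. After 4–5 days at 37°C, syncytium formation was scored microscopically. EC50 is the concentration inhibiting giant cell formation by 50%.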

[8] = tested on: Vaccinia virus; test: Antiviral activity against Vaccinia virus Lederle infected in HEL cells assessed as inhibition of virus-induced cytopathicity; assay type: functional, organism-based; conditions: Orthopoxvirus vaccinia; in short: as §2
[9] = tested on: HeLa; test: Cytostatic activity against human HeLa cells after 72 hrs by coulter counting analysis; assay type: functional, cell-based; conditions: Homo sapiens, HeLa, 72 h; in short: as §1
[10] = tested on: Human immunodeficiency virus 1; test: Antiviral activity against Human immunodeficiency virus 1 3B infected in human CEM cells assessed as inhibition of virus-induced giant cell formation after 4 to 5 days by microscopic analysis; assay type: functional, organism-based, CCRF-CEM; in short: as §3
[11] = tested on: Human alphaherpesvirus 1; test: Antiviral activity against thymidine kinase-deficient acyclovir-resistant Herpes simplex virus KOS infected in HEL cells assessed as inhibition of virus-induced cytopathicity; assay type: functional, organism-based; conditions: Human alphaherpesvirus 1, KOS; in short: as §2
[12] = tested on: SiHa; test: Antiproliferative activity against human SiHa cells infected with HPV-16 after 72 hrs by flow cytometric analysis; assay type: functional, cell-based
In short: (§4)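 SiHa (HPV16+), HeLa (HPV18+) and C33A (HPV-) cervical carcinoma lines grown in DMEM with 10% FBS at 37°C, 5% CO2. Seeded 4×10^3 cells/well and left to adhere 24 h. Treated in triplicate with 1, 10 and 100 μM of compound formulated in ~1% DMSO/PBS pH 7.4.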

[13] = tested on: HeLa; test: Antiproliferative activity against human HeLa cells infected with HPV-18 after 72 hrs by flow cytometric analysis; assay type: functional, cell-based; in short: as §4
[14] = Antiproliferative activity against human M08 cells infected with HPV-16 after 96 hrs by trypan blue staining-based Neubauer haemocytometric analysis; assay type: functional, cell-based; conditions: M08, 96 h
In short: (§5)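 SiHa and HPV16+ M08 vulval keratinocytes (VIN3 biopsy-derived) were seeded at 4×10^3 cells/well; human epidermal keratinocytes (EpiLife medium) at 3.5×10^4 cells/well. All adhered 24 h, then were exposed to 0.1 and 1 μM compound in replicate for 96 h at 37°C. Cells were trypsinised, resuspended in PBS and counted in 0.4% trypan blue on a haemocytometer.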

[15] = Antiproliferative activity against human epidermal keratinocytes after 96 hrs by trypan blue staining-based Neubauer haemocytometric analysis; assay type: cell-based; conditions: Keratinocyte; in short: as §5
[16] = Antiproliferative activity against human C33A cells after 72 hrs by flow cytometric analysis; assay type: cell-based, C-33-A; conditions: Homo sapiens, C-33-A, 72 h; in short: as §4
[17] = tested on: SiHa; test: Antiproliferative activity against human SiHa cells infected with HPV-16 after 96 hrs by trypan blue staining-based Neubauer haemocytometric analysis; assay type: functional, cell-based; in short: as §5
[18] = Human immunodeficiency virus 1, 3B, CCRF-CEM

SMILES: C[C@H](NP(=O)(COCCn1cnc2c(N)ncnc21)Oc1cccc2ccccc12)C(=O)OCc1ccccc1 (stereo not given in full)
- MCC [1]: > 100 µM
- IC50 ([2]; Mus musculus, L1210, 48 h): 41 nM
- EC50 [3]: 20 nM
- CC50 [4]: 120 nM
- EC50 [5]: 8 nM
- IC50 [6]: 120 nM
- EC50 [7]: 50 nM
- EC50 [8]: 9500 nM
- IC50 [9]: 1600 nM
- EC50 [10, 18]: 30 nM
- EC50 [11]: 700 nM

SMILES: C[C@H](NP(=O)(COCCn1cnc2c(N)ncnc21)N[C@@H](C)C(=O)OCc1ccccc1)C(=O)OCc1ccccc1
- MCC [1]: > 100 µM
- IC50 ([2]; Mus musculus, L1210, 48 h): 210 nM
- EC50 [3]: 700 nM
- CC50 [4]: 140 nM
- EC50 [5]: 250 nM
- IC50 [6]: 140 nM
- EC50 [7]: 25 nM
- EC50 [8]: 5000 nM
- IC50 [9]: 670 nM
- EC50 [10, 18]: 40 nM
- EC50 [11]: 600 nM

SMILES: C[C@H](NP(=O)(COCCn1cnc2c(N)ncnc21)N[C@@H](C)C(=O)OCC(C)(C)C)C(=O)OCC(C)(C)C
- MCC [1]: > 100 µM
- IC50 [12]: 660 nM
- IC50 ([13]; Homo sapiens, HeLa, 72 h): 600 nM
- IC50 ([2]; Mus musculus, L1210, 48 h): 240 nM
- EC50 [3]: 300 nM
- IC50 [14]: 820 nM
- IC50 [15]: 300 nM
- CC50 [4]: 200 nM
- EC50 [5]: 200 nM
- IC50 [6]: 200 nM
- EC50 [7]: 19 nM
- EC50 [8]: 2700 nM
- IC50 [16]: 840 nM
- IC50 [9]: 1600 nM
- IC50 [17]: 830 nM
- EC50 [10, 18]: 24 nM
- EC50 [11]: 300 nM

SMILES: C[C@H](NP(=O)(COCCn1cnc2c(N)ncnc21)Oc1ccccc1)C(=O)OCC(C)(C)C (stereo not given in full)
- MCC [1]: > 100 µM
- IC50 ([2]; Mus musculus, L1210, 48 h): 150 nM
- EC50 [3]: 600 nM
- CC50 [4]: 400 nM
- EC50 [5]: 150 nM
- IC50 [6]: 400 nM
- EC50 [7]: 44 nM
- EC50 [8]: 3700 nM
- IC50 [9]: 2200 nM
- EC50 [10, 18]: 56 nM
- EC50 [11]: 550 nM

SMILES: C[C@H](NP(=O)(COCCn1cnc2c(N)ncnc21)Oc1cccc2ccccc12)C(=O)OCC(C)(C)C (stereo not given in full)
- MCC [1]: > 100 µM
- IC50 [12]: 600 nM
- IC50 ([13]; Homo sapiens, HeLa, 72 h): 500 nM
- IC50 ([2]; Mus musculus, L1210, 48 h): 68 nM
- EC50 [3]: 250 nM
- IC50 [14]: 48 nM
- IC50 [15]: 76 nM
- CC50 [4]: 45 nM
- EC50 [5]: 100 nM
- IC50 [6]: 45 nM
- EC50 [7]: 19 nM
- EC50 [8]: 1600 nM
- IC50 [16]: 540 nM
- IC50 [9]: 920 nM
- IC50 [17]: 90 nM
- EC50 [10, 18]: 32 nM
- EC50 [11]: 200 nM

SMILES: C[C@H](Cn1cnc2c(N)ncnc21)OCP(=O)(N[C@@H](C)C(=O)OCc1ccccc1)N[C@@H](C)C(=O)OCc1ccccc1
- MCC [1]: > 100 µM
- IC50 ([2]; Mus musculus, L1210, 48 h): 120000 nM
- EC50 [3]: 10000 nM
- CC50 [4]: 6900 nM
- EC50 [5]: 3000 nM
- IC50 [6]: > 500000 nM
- EC50 [7]: 14 nM
- EC50 [8]: 20000 nM
- IC50 [9]: > 500000 nM
- EC50 [10, 18]: 30 nM
- EC50 [11]: 7000 nM

SMILES: C[C@H](Cn1cnc2c(N)ncnc21)OCP(=O)(N[C@@H](C)C(=O)OCC(C)(C)C)N[C@@H](C)C(=O)OCC(C)(C)C
- MCC [1]: > 100 µM
- IC50 [12]: 730 nM
- IC50 ([13]; Homo sapiens, HeLa, 72 h): 540 nM
- IC50 ([2]; Mus musculus, L1210, 48 h): 1500 nM
- EC50 [3]: 1500 nM
- CC50 [4]: 1200 nM
- EC50 [5]: 700 nM
- IC50 [6]: 1200 nM
- EC50 [7]: 2 nM
- EC50 [8]: 6000 nM
- IC50 [16]: 700 nM
- IC50 [9]: 4000 nM
- EC50 [10, 18]: 4 nM
- EC50 [11]: 2000 nM

SMILES: C[C@H](Cn1cnc2c(N)ncnc21)OCP(=O)(N[C@@H](C)C(=O)OCc1ccccc1)Oc1cccc2ccccc12 (stereo not given in full)
- MCC [1]: > 100 µM
- IC50 ([2]; Mus musculus, L1210, 48 h): 3700 nM
- EC50 [3]: 1300 nM
- CC50 [4]: 4400 nM
- EC50 [5]: 700 nM
- IC50 [6]: 4400 nM
- EC50 [7]: 11 nM
- EC50 [8]: 5500 nM
- IC50 [9]: 11000 nM
- EC50 [10, 18]: 19 nM
- EC50 [11]: 800 nM

SMILES: C[C@H](Cn1cnc2c(N)ncnc21)OCP(=O)(N[C@@H](C)C(=O)OCC(C)(C)C)Oc1ccccc1 (stereo not given in full)
- MCC [1]: > 100 µM
- IC50 ([2]; Mus musculus, L1210, 48 h): 4000 nM
- EC50 [3]: 1300 nM
- CC50 [4]: 2300 nM
- EC50 [5]: 700 nM
- IC50 [6]: 2300 nM
- EC50 [7]: 12 nM
- EC50 [8]: 8000 nM
- IC50 [9]: 8000 nM
- EC50 [10, 18]: 18 nM
- EC50 [11]: 1000 nM

SMILES: C[C@H](Cn1cnc2c(N)ncnc21)OCP(=O)(N[C@@H](C)C(=O)OCC(C)(C)C)Oc1cccc2c1CCCC2 (stereo not given in full)
- MCC [1]: > 100 µM
- IC50 ([2]; Mus musculus, L1210, 48 h): 1300 nM
- EC50 [3]: 1400 nM
- CC50 [4]: 2000 nM
- EC50 [5]: 1400 nM
- IC50 [6]: 2000 nM
- EC50 [7]: 9 nM
- EC50 [8]: 10500 nM
- IC50 [9]: 5300 nM
- EC50 [10, 18]: 11 nM
- EC50 [11]: 5500 nM

SMILES: C[C@H](Cn1cnc2c(N)ncnc21)OCP(=O)(N[C@@H](C)C(=O)OCC(C)(C)C)Oc1cccc2ccccc12 (stereo in doubt; 15)
- MCC [1]: > 100 µM
- IC50 ([13]; hela): 530 nM
- IC50 ([2]; l1210): 5600 nM
- EC50 [3]: 1500 nM
- CC50 [4]: 6900 nM
- EC50 [5]: 700 nM
- IC50 [6]: 6900 nM
- EC50 [7]: 7 nM
- EC50 [8]: 4000 nM
- IC50 [16]: 7600 nM
- IC50 [9]: 17000 nM
- EC50 ([10]; ccrf-cem): 9 nM
- EC50 [11]: 2000 nM

SMILES: Nc1ncnc2c1ncn2CCOCP(=O)(O)O [ADEFOVIR]
- MCC [1]: > 100 µM
- IC50 ([2]; Mus musculus, L1210, 48 h): 3000 nM
- EC50 [3]: 4700 nM
- CC50 [4]: ≥ 50000 nM
- EC50 [5]: 6300 nM
- IC50 [6]: 24000 nM
- EC50 [7]: 8200 nM
- IC50 [16]: 7800 nM
- IC50 [9]: 181000 nM
- EC50 [10, 18]: 8400 nM
- EC50 [11]: 7000 nM

SMILES: C[C@H](Cn1cnc2c(N)ncnc21)OCP(=O)(O)O [TENOFOVIR ANHYDROUS]
- MCC [1]: > 100 µM
- IC50 ([2]; Mus musculus, L1210, 48 h): 11000 nM
- EC50 [3]: 105000 nM
- CC50 [4]: > 500000 nM
- EC50 [5]: 122000 nM
- IC50 [6]: 6900 nM
- EC50 [7]: 3700 nM
- EC50 [8]: > 100000 nM
- IC50 [9]: 17000 nM
- EC50 [10, 18]: 3900 nM
- EC50 [11]: 151000 nM
